According to ChEMBL document CHEMBL5705905, “Pharmacological targeting of kinases MST1 and MST2 augments tissue repair and regeneration” (Sci Transl Med, 2016):
Calls of active or inactive are those of the source. The rule behind the calls is not given here.

Columns and labels:
[1] = molecular target: Discoidin domain-containing receptor 2 (Homo sapiens) (UniProt Q16832); experiment: Inhibition of DDR2 (unknown origin) assessed as remaining activity at 1 uM by Kinome scan method relative to control
[2] = molecular target: Tyrosine-protein kinase Fes/Fps (Homo sapiens) (UniProt P07332); experiment: Inhibition of FES (unknown origin) assessed as remaining activity at 1 uM by Kinome scan method relative to control
[3] = molecular target: Serine/threonine-protein kinase TAO1 (Homo sapiens, UniProt Q7L7X3); experiment: Inhibition of TAOK1 (unknown origin) in presence of ATP by enzymatic assay
[4] = molecular target: Casein kinase I isoform alpha-like (Homo sapiens) (UniProt Q8N752); experiment: Inhibition of CSNK1A1L (unknown origin) assessed as remaining activity at 1 uM by Kinome scan method relative to control
Outline: (§1)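 Active-site-dependent competition-binding profiling (KINOMEscan) at 1 μM against a 468-kinase panel; compound supplied from a 10 mM DMSO stock. Read-out is ctrl% = (test signal − positive control signal)/(negative control signal − positive control signal) × 100. DMSO is the negative control (100%) and a control compound the positive control (0%). Lower ctrl% means tighter binding.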

[5] = molecular target: Serine/threonine-protein kinase ULK2 (Homo sapiens, UniProt Q8IYT8); experiment: Binding affinity to ULK2 (unknown origin) assessed as dissociation constant
[6] = molecular target: Uncharacterized serine/threonine-protein kinase SBK3 (Homo sapiens) (UniProt P0C264); experiment: Inhibition of SgK110 (unknown origin) assessed as remaining activity at 1 uM by Kinome scan method relative to control
[7] = molecular target: Serine/threonine-protein kinase 16 (Homo sapiens) (UniProt O75716); experiment: Inhibition of STK16 (unknown origin) assessed as remaining activity at 1 uM by Kinome scan method relative to control
Serine/threonine-protein kinase 16 (Homo sapiens), sequence (O75716 whole entry): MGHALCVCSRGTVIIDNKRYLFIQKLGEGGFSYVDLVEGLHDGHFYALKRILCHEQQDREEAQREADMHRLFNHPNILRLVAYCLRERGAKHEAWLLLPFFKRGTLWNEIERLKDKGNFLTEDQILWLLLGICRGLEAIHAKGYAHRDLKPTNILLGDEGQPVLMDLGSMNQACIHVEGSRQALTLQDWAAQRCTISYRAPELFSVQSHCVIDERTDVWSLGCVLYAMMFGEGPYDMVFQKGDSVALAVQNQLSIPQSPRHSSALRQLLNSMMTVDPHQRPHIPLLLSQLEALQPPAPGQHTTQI

[8] = molecular target: Leukocyte tyrosine kinase receptor (Homo sapiens) (UniProt P29376); experiment: Inhibition of LTK (unknown origin) assessed as remaining activity at 1 uM by Kinome scan method relative to control
[9] = tested on: Epidermal growth factor receptor (Homo sapiens), P00533 [L858R,T790M]; experiment: Inhibition of EGFR L858R/T790M mutant (unknown origin) assessed as remaining activity at 1 uM by Kinome scan method relative to control
[10] = molecular target: Serine/threonine-protein kinase Chk1 (Homo sapiens) (UniProt O14757); experiment: Inhibition of CHEK1 (unknown origin) assessed as remaining activity at 1 uM by Kinome scan method relative to control; outline: as §1
Serine/threonine-protein kinase Chk1 (Homo sapiens), sequence (O14757 whole entry): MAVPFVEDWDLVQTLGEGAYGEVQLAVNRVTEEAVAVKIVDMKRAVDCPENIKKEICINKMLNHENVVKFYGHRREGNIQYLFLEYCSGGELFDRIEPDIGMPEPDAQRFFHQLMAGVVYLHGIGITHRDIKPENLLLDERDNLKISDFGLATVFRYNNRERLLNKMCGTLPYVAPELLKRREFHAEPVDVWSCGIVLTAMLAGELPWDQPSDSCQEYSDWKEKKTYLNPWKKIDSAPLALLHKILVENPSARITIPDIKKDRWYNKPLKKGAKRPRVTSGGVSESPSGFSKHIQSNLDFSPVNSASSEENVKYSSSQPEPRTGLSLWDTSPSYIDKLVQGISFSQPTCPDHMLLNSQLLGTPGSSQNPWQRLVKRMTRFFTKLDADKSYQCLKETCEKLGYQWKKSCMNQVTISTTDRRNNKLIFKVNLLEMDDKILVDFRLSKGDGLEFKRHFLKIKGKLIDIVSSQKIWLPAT

[11] = Cmax in male Sprague-Dawley rat at 10 mg/kg, po measured for 24 hrs by LC-MS/MS analysis; type: ADME, organism-based; settings: in vivo
Outline: (§2)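 Sprague-Dawley rats, single intravenous or oral dose. Parameters (half-life, AUC, bioavailability) reported in a supplementary table.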

[12] = molecular target: Myosin light chain kinase family member 4 (Homo sapiens) (UniProt Q86YV6); experiment: Inhibition of MYLK4 (unknown origin) assessed as remaining activity at 1 uM by Kinome scan method relative to control
Myosin light chain kinase family member 4 (Homo sapiens), sequence (Q86YV6 whole entry): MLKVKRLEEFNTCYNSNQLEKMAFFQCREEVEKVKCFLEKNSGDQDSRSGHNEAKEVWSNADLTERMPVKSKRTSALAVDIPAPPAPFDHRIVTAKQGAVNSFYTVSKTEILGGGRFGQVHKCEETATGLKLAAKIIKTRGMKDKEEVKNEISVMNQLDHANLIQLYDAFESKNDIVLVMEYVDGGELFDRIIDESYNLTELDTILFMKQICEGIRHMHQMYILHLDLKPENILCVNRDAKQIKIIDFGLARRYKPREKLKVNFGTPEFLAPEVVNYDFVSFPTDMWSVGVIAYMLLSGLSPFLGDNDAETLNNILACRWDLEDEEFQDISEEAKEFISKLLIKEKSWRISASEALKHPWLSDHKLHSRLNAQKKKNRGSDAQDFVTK
Outline: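 KINOMEscan active-site competition binding assay at 1 μM against 468 kinases. Ctrl% = (test − positive control)/(negative control DMSO − positive control) × 100; lower values mean tighter binding.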

[13] = molecular target: Myosin light chain kinase (Homo sapiens) (UniProt Q32MK0); experiment: Inhibition of MLCK (unknown origin) assessed as remaining activity at 1 uM by Kinome scan method relative to control
[14] = molecular target: Bone morphogenetic protein receptor type-1B (Homo sapiens) (UniProt O00238); experiment: Inhibition of BMPR1B (unknown origin) assessed as remaining activity at 1 uM by Kinome scan method relative to control
Outline: (§3)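 Active-site-dependent competition-binding (KINOMEscan) panel of 468 kinases, test compound at 1 μM (from a 10 mM DMSO stock). Read-out is ctrl% = (test signal − positive control signal)/(negative control signal − positive control signal) × 100. DMSO is the negative control (100%) and a control compound is the positive control (0%). Lower ctrl% means tighter binding.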

[15] = Half life in male Sprague-Dawley rat at 5 mg/kg, iv measured for 24 hrs by LC-MS/MS analysis; type: ADME, organism-based; settings: in vivo; outline: as §2
[16] = molecular target: Serine/threonine-protein kinase D2 (Homo sapiens) (UniProt Q9BZL6); experiment: Inhibition of PRKD2 (unknown origin) assessed as remaining activity at 1 uM by Kinome scan method relative to control
Serine/threonine-protein kinase D2 (Homo sapiens), sequence (Q9BZL6 whole entry): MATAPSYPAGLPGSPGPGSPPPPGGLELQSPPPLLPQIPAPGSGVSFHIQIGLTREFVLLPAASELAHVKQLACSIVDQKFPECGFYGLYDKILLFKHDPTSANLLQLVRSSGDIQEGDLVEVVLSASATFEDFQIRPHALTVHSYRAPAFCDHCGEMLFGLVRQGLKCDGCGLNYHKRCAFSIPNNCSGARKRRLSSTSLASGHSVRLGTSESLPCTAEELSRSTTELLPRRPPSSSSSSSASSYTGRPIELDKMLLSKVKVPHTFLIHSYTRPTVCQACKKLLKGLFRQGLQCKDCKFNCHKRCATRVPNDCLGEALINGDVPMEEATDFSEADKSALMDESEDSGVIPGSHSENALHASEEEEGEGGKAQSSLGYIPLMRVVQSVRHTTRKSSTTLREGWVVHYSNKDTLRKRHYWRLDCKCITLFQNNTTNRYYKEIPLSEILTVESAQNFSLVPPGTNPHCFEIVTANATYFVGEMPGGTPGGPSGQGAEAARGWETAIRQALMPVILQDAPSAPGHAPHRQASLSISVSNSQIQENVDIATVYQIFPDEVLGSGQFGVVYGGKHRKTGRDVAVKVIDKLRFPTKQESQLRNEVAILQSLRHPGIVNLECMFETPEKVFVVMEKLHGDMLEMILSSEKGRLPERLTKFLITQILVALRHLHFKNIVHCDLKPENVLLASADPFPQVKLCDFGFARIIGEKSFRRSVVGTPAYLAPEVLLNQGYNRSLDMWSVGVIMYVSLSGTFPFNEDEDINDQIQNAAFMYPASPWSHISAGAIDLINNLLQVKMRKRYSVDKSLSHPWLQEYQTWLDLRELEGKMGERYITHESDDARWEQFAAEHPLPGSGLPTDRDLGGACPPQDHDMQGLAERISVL

[17] = tested on: Primary hepatocyte; experiment: Inhibition of MST1/2 (unknown origin) in mouse Primary hepatocyte cells assessed as H2O2 stimulated MST1/2 autophosphorylation level at 1 to 3 uM by immunoblot analysis; type: cell-based; settings: dose 1-3 µM
[18] = tested on: HepG2; experiment: Inhibition of Flag-tagged MST1 Y101F/D109A mutant (unknown origin) in human HepG2 cells assessed as MOB1 phosphorylation level at 0.3 to 10 uM by immunoblot analysis; type: cell-based; settings: dose 0.3-10 µM
[19] = molecular target: Tyrosine-protein kinase JAK1 (Homo sapiens, UniProt P23458); experiment: Inhibition of JAK1 JH2domain-pseudokinase (unknown origin) in presence of ATP by enzymatic assay
[20] = molecular target: Phosphatidylinositol 3-kinase catalytic subunit type 3 (Homo sapiens) (UniProt Q8NEB9); experiment: Inhibition of VPS34 (unknown origin) assessed as remaining activity at 1 uM by Kinome scan method relative to control
Phosphatidylinositol 3-kinase catalytic subunit type 3 (Homo sapiens), sequence (Q8NEB9 whole entry): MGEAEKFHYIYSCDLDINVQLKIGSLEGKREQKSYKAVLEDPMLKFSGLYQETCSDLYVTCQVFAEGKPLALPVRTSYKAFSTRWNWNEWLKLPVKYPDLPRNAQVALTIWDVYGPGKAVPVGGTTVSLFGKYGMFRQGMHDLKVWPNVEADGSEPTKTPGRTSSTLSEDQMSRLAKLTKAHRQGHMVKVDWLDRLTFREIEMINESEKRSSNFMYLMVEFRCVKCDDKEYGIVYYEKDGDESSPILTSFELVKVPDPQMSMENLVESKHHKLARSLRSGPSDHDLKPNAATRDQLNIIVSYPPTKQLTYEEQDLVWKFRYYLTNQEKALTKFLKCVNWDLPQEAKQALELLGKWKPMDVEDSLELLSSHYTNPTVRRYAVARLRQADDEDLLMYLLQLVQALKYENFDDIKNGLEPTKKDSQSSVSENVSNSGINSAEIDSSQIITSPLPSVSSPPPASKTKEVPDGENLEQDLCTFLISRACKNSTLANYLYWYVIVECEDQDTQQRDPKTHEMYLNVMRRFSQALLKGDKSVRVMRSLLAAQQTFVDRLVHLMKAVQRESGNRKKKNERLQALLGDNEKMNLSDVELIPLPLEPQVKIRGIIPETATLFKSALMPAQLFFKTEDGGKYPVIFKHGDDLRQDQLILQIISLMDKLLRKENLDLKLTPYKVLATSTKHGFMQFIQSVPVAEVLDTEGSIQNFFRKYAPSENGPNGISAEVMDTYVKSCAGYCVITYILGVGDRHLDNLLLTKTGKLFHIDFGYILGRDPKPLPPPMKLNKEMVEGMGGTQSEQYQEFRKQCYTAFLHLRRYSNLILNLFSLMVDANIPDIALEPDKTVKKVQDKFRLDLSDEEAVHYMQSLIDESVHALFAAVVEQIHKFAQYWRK

[21] = tested on: Receptor-type tyrosine-protein kinase FLT3 (Homo sapiens), P36888 [D835Y]; experiment: Inhibition of FLT3 D835Y mutant (unknown origin) assessed as remaining activity at 1 uM by Kinome scan method relative to control
[22] = molecular target: Casein kinase I isoform epsilon (Homo sapiens) (UniProt P49674); experiment: Inhibition of CSNK1E (unknown origin) assessed as remaining activity at 1 uM by Kinome scan method relative to control; outline: as §1
[23] = molecular target: Cyclin-dependent kinase 5 (Homo sapiens) (UniProt Q00535); experiment: Inhibition of CDK5 (unknown origin) assessed as remaining activity at 1 uM by Kinome scan method relative to control; outline: as §1
[24] = molecular target: Serine/threonine-protein kinase Nek7 (Homo sapiens) (UniProt Q8TDX7); experiment: Inhibition of NEK7 (unknown origin) assessed as remaining activity at 1 uM by Kinome scan method relative to control
[25] = AUC (0 to infinity) in male Sprague-Dawley rat at 5 mg/kg, iv measured for 24 hrs by LC-MS/MS analysis; type: ADME, organism-based; settings: in vivo; outline: as §2
[26] = tested on: Mus musculus; experiment: In vivo inhibition of MST1/2 in wild-type Mst1fl/fl Mst2fl/fl mouse assessed as decrease in MOB1 phosphorylation level at 1 mg/kg, ip administrated daily for 7 days by immunoblot analysis; type: functional, organism-based; settings: Liver, time 7.0 day
[27] = molecular target: Serine/threonine-protein kinase N1 (Homo sapiens) (UniProt Q16512); experiment: Inhibition of PKN1 (unknown origin) assessed as remaining activity at 1 uM by Kinome scan method relative to control
[28] = molecular target: Dual specificity mitogen-activated protein kinase kinase 2 (Homo sapiens) (UniProt P36507); experiment: Inhibition of MEK2 (unknown origin) assessed as remaining activity at 1 uM by Kinome scan method relative to control
Dual specificity mitogen-activated protein kinase kinase 2 (Homo sapiens), sequence (P36507 whole entry): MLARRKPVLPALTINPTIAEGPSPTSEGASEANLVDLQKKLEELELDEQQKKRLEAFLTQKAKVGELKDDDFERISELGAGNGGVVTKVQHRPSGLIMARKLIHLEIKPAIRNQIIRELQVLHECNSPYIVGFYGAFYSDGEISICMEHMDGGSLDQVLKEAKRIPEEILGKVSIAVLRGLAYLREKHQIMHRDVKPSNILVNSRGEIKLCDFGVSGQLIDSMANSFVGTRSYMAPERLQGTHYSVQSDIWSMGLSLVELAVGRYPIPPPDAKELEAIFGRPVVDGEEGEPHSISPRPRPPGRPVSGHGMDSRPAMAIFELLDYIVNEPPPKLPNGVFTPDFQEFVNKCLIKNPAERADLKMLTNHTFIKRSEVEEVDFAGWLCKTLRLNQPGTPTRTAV

[29] = tested on: ALK tyrosine kinase receptor (Homo sapiens), Q9UM73 [L1196M]; experiment: Inhibition of ALK L1196M mutant (unknown origin) assessed as remaining activity at 1 uM by Kinome scan method relative to control; outline: as §3
ALK tyrosine kinase receptor (Homo sapiens), Q9UM73 [L1196M], sequence (Q9UM73 whole entry L1196M, looked up): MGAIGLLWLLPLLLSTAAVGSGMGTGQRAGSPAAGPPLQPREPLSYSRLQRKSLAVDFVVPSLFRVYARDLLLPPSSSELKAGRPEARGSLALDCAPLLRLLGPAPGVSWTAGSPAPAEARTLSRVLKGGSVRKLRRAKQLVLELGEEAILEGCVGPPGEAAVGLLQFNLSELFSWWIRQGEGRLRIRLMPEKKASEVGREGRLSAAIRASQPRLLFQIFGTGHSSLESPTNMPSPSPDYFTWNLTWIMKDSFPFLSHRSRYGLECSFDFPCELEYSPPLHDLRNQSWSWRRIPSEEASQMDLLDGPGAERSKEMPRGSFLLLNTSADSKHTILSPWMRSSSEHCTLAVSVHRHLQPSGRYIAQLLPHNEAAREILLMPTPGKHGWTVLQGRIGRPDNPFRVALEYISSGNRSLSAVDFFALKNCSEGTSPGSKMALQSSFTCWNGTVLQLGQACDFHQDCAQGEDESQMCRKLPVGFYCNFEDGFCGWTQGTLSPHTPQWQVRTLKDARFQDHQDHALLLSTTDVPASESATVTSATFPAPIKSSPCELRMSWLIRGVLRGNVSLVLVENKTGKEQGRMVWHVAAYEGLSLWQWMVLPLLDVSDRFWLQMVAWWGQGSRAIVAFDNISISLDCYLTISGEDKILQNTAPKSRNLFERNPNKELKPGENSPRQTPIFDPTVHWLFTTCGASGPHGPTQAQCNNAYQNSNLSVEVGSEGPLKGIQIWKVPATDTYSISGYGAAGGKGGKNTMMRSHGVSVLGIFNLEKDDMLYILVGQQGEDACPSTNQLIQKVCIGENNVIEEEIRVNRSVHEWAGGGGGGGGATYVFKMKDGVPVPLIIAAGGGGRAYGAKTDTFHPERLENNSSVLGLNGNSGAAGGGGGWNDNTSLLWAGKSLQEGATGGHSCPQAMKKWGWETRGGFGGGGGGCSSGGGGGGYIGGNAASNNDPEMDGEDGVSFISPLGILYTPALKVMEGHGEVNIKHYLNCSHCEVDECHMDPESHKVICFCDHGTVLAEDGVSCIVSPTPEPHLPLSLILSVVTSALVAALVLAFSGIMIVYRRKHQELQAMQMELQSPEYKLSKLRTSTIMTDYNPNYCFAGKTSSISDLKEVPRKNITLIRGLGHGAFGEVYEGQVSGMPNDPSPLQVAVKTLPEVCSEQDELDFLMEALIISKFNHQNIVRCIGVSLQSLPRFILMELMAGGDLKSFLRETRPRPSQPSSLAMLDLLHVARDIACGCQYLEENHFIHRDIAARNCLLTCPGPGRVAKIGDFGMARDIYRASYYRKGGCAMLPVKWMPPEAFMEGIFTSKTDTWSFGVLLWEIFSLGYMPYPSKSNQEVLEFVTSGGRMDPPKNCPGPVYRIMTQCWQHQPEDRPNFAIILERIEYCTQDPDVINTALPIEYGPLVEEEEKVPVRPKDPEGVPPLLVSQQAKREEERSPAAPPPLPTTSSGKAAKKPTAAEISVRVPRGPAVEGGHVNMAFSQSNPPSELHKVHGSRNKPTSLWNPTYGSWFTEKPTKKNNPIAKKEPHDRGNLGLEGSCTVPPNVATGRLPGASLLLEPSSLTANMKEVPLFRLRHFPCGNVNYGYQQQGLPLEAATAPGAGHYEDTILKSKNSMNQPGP

For `CN1C(=O)c2sccc2N(C)c2nc(Nc3ccc(S(N)(=O)=O)cc3)ncc21`, the Activity [1] was 100%, the Activity [2] was 39% and the IC50 [3] was 0.165 µM. For the same molecule, the Activity [4] was 93%, the Kd [5] was 0.035 µM and the Activity [6] was 100%. The Activity [7] was 50%, the Activity [8] was 100% and the Activity [9] was 77%. It also gave an Activity [10] of 73%, a Cmax [11] of 0.118 µg/mL and an Activity [12] of 89%. The Activity [13] was 87%, the Activity [14] was 26% and the half-life [15] was 1.24 h. The Activity [16] was 87%, the inhibition [17] was “Active” and the inhibition [18] was “Active”. It also gave an IC50 [19] of 0.0387 µM, an Activity [20] of 79% and an Activity [21] of 86%. It also gave an Activity [22] of 92%, an Activity [23] of 94% and an Activity [24] of 88%. For the same molecule, the AUC(0-inf) [25] was 1.27 µg·h/mL, the inhibition [26] was “Active” and the Activity [27] was 100%. The Activity [28] was 99% and the Activity [29] was 100%.
